# Laboratory results as given in ChEMBL document CHEMBL1124186, “Synthesis and evaluation of tylosin-related macrolides modified at the aldehyde function: a new series of orally effective antibiotics” (1988).
# Legend:
# Mus musculus [1] = test: Peripheral plasma levels in mice after oral administration of 100 mg/kg dose for 0.5 hr; assay type: functional, organism-based; set-up: dose 100 mg/kg
# Procedure, shortened: (§1)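 Mice were given the compound orally and sampled for peripheral plasma at each time point. Plasma was assayed microbiologically against Micrococcus luteus seeded in Antibiotic Medium 1. Inhibition zone sizes were read, and concentrations were calculated from each compound's own standard curve. Each value is the mean of five mice per time point.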
# Staphylococcus aureus [2] = test: In vitro antimicrobial activity against Staphylococcus aureus X1; assay type: functional
# Rattus norvegicus [3] = test: Peripheral plasma levels in rats after oral administration of 100 mg/kg dose for 1 hr; assay type: functional, organism-based; set-up: dose 100 mg/kg
# Procedure, shortened: (§2)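 Rats received 100 mg/kg orally and were sampled for peripheral plasma. Concentrations were measured by Micrococcus luteus agar-diffusion microbiological assay in Antibiotic Medium 1, with zone sizes converted using the standard curve for the appropriate compound. Each value is the average of three rats per time point.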
# Rattus norvegicus [4] = test: Peripheral plasma levels in rats after oral administration of 100 mg/kg dose for 0.25 hr; assay type: functional, organism-based; set-up: dose 100 mg/kg; procedure, shortened: as §2
# Mus musculus [5] = test: Peripheral plasma levels in mice after oral administration of 50 mg/kg dose for 0.25 hr; assay type: functional, organism-based; set-up: dose 50 mg/kg; procedure, shortened: as §1
# Streptococcus pyogenes [6] = test: In vitro antimicrobial activity against Streptococcus pyogenes C203; assay type: functional
# Streptococcus pyogenes [7] = test: In vivo effective dose against experimental infections in rodent caused by Streptococcus pyogenes C203 when administered orally; assay type: functional; conditions: po
# Rattus norvegicus [8] = test: Peripheral plasma levels in rats after oral administration of 100 mg/kg dose for 2 hr; assay type: functional, organism-based; set-up: dose 100 mg/kg; procedure, shortened: as §2
# Mus musculus [9] = test: Peripheral plasma levels in mice after oral administration of 50 mg/kg dose for 0.5 hr; assay type: functional, organism-based; set-up: dose 50 mg/kg; procedure, shortened: as §1
# Rattus norvegicus [10] = test: Peripheral plasma levels in rats after oral administration of 100 mg/kg dose for 4 hr; assay type: functional, organism-based; set-up: dose 100 mg/kg; procedure, shortened: as §2
# [11] = test system: Staphylococcus epidermidis; test: In vitro antimicrobial activity against Staphylococcus epidermidis EPI1; assay type: functional
# Mus musculus [12] = test: Peripheral plasma levels in mice after oral administration of 100 mg/kg dose for 1 hr; assay type: functional, organism-based; set-up: dose 100 mg/kg; procedure, shortened: as §1
# Enterococcus faecium = test: In vitro antimicrobial activity against Streptococcus faecium X66; assay type: functional, streptococcus fae-cium
# Mus musculus [13] = test: Peripheral plasma levels in mice after oral administration of 50 mg/kg dose for 2 hr; assay type: functional, organism-based; set-up: dose 50 mg/kg; procedure, shortened: as §1
# Mus musculus [14] = test: Peripheral plasma levels in mice after oral administration of 50 mg/kg dose for 1 hr; assay type: functional, organism-based; set-up: dose 50 mg/kg; procedure, shortened: as §1
# Streptococcus pneumoniae [15] = test: In vitro antimicrobial activity against Streptococcus pneumoniae; assay type: functional
# Haemophilus influenzae [16] = test: In vitro antimicrobial activity against Haemophilus influenzae.; assay type: functional
# Streptococcus pyogenes [17] = test: In vivo effective dose against experimental infections in rodent caused by Streptococcus pyogenes C203 when administered sc; assay type: functional
# Mus musculus [18] = test: Peripheral plasma levels in mice after oral administration of 100 mg/kg dose for 0.25 hr; assay type: functional, organism-based; set-up: dose 100 mg/kg; procedure, shortened: as §1
# Rattus norvegicus [19] = test: Peripheral plasma levels in rats after oral administration of 100 mg/kg dose for 0.5 hr; assay type: functional, organism-based; set-up: dose 100 mg/kg; procedure, shortened: as §2
# Haemophilus influenzae [20] = test: In vitro antimicrobial activity against aerobic bacteria Haemophilus influenzae 465; assay type: functional
# Eikenella corrodens = test: In vitro antimicrobial activity against anaerobic bacteria bacteroides corrodens 1874; assay type: functional
# [21] = In vitro antimicrobial activity against anaerobic bacteria peptostreptococcus intermedius 1264; assay type: functional
# Staphylococcus aureus [22] = test: In vitro antimicrobial activity against aerobic bacteria Staphylococcus aureus 513E; assay type: functional
# Haemophilus influenzae [23] = test: In vitro antimicrobial activity against aerobic bacteria Haemophilus influenzae MX366,; assay type: functional
# [24] = test system: Peptostreptococcus anaerobius; test: In vitro antimicrobial activity against anaerobic bacteria eubacterium peptostreptococcus anaerobius 1428,; assay type: functional
# [25] = test system: Prevotella melaninogenica; test: In vitro antimicrobial activity against anaerobic bacteria bacteroides melaninogenicus 1856,; assay type: functional
# [26] = test system: Haemophilus parainfluenzae; test: In vitro antimicrobial activity against aerobic bacteria Haemophilus parainfluenzae 9796; assay type: functional
# [27] = test system: Prevotella melaninogenica; test: In vitro antimicrobial activity against anaerobic bacteria bacteroides melaninogenicus 2736; assay type: functional
# Streptococcus [28] = test: In vitro antimicrobial activity against aerobic bacteria Streptococcus G Kruder; assay type: functional
# Clostridioides difficile = test: In vitro antimicrobial activity against anaerobic bacteria Clostridium difficile 2994; assay type: functional
# Streptococcus pneumoniae [29] = test: In vitro antimicrobial activity against aerobic bacteria Streptococcus pneumoniae B1-438; assay type: functional, streptococcus pneum
# Phocaeicola vulgatus = test: In vitro antimicrobial activity against anaerobic bacteria bacteroides vulgatus 1211; assay type: functional
# Staphylococcus aureus [30] = test: In vitro antimicrobial activity against aerobic bacteria Staphylococcus aureus V140,; assay type: functional
# Mus musculus [31] = test: Peripheral plasma levels in mice after oral administration of 100 mg/kg dose for 2 hr; assay type: functional, organism-based; set-up: dose 100 mg/kg; procedure, shortened: as §1
# Haemophilus influenzae [32] = test: In vitro antimicrobial activity against aerobic bacteria Haemophilus influenzae 76; assay type: functional
# Streptococcus [33] = test: In vitro antimicrobial activity against aerobic bacteria Streptococcus B 5; assay type: functional
# Clostridium perfringens = test: In vitro antimicrobial activity against anaerobic bacteria clostridium perfringens 81,; assay type: functional
# Streptococcus [34] = test: In vitro antimicrobial activity against aerobic bacteria Streptococcus D 8043; assay type: functional
# Streptococcus [35] = test: In vitro antimicrobial activity against aerobic bacteria Streptococcus D 2041; assay type: functional
# Fusobacterium = test: In vitro antimicrobial activity against anaerobic bacteria fusobacterium symbiosum 1470; assay type: functional
# Streptococcus [36] = test: In vitro antimicrobial activity against aerobic bacteria Streptococcus C 24; assay type: functional
# [37] = test system: Bacteroides thetaiotaomicron; test: In vitro antimicrobial activity against anaerobic bacteria bacteroides thetaiotaomicron 1438; assay type: functional
# Bacteroides fragilis [38] = test: In vitro antimicrobial activity against anaerobic bacteria bacteroides fragilis 1877; assay type: functional
# Clostridium septicum = test: In vitro antimicrobial activity against anaerobic bacteria clostridium septicum 1128; assay type: functional
# Streptococcus sanguinis = test: In vitro antimicrobial activity against aerobic bacteria Streptococcus sanguis MX132; assay type: functional
# [39] = test system: Peptoniphilus asaccharolyticus; test: In vitro antimicrobial activity against anaerobic bacteria peptococcus asaccharolyticus 1302; assay type: functional
# Streptococcus [40] = test: In vitro antimicrobial activity against aerobic bacteria Streptococcus B 8; assay type: functional
# [41] = test system: Staphylococcus epidermidis; test: In vitro antimicrobial activity against aerobic bacteria Streptococcus epi 222; assay type: functional
# Cutibacterium acnes = test: In vitro antimicrobial activity against anaerobic bacteria propionibacterium acnes 79; assay type: functional
# Streptococcus [42] = test: In vitro antimicrobial activity against aerobic bacteria Streptococcus B 14; assay type: functional
# Streptococcus [43] = test: In vitro antimicrobial activity against aerobic bacteria Streptococcus D 9960; assay type: functional
# [44] = test system: Fusobacterium necrophorum; test: In vitro antimicrobial activity against anaerobic bacteria usobacterium necrophorum 6054A; assay type: functional
# Bacteroides fragilis [45] = test: In vitro antimicrobial activity against anaerobic bacteria bacteroides fragilis 1936B,; assay type: functional
# Collinsella aerofaciens = test: In vitro antimicrobial activity against anaerobic bacteria eubacterium aerofaciens 1235; assay type: functional
# Bacteroides fragilis [46] = test: In vitro antimicrobial activity against anaerobic bacteria bacteroides fragilis 111; assay type: functional
# Staphylococcus aureus [47] = test: In vitro antimicrobial activity against aerobic bacteria Staphylococcus aureus V135; assay type: functional
smiles,measurement,setting,value
CC[C@H]1OC(=O)C[C@@H](O)[C@H](C)[C@@H](O[C@@H]2O[C@H](C)[C@@H](O[C@H]3C[C@@](C)(O)[C@@H](O)[C@H](C)O3)[C@H](N(C)C)[C@H]2O)[C@@H](CCN2C(=O)c3ccccc3C2=O)C[C@@H](C)C(=O)/C=C/C(C)=C/[C@@H]1CO[C@@H]1O[C@H](C)[C@@H](O)[C@@H](OC)[C@H]1OC,Concentration,Mus musculus [1],6 µg/mL
same,MIC,Staphylococcus aureus [2],1 µg/mL
same,Concentration,Rattus norvegicus [3],2.1 µg/mL
same,Concentration,Rattus norvegicus [4],0.5 µg/mL
same,Concentration,Mus musculus [5],2.4 µg/mL
same,MIC,Streptococcus pyogenes [6],2 µg/mL
same,ED50,Streptococcus pyogenes [7],23 mg/kg
same,Concentration,Rattus norvegicus [8],1.4 µg/mL
same,Concentration,Mus musculus [9],2.2 µg/mL
same,Concentration,Rattus norvegicus [10],1.4 µg/mL
same,MIC,[11],1 µg/mL
same,Concentration,Mus musculus [12],6.9 µg/mL
same,MIC,Enterococcus faecium,> 128 µg/mL
same,Concentration,Mus musculus [13],1.3 µg/mL
same,Concentration,Mus musculus [14],1.6 µg/mL
same,MIC,Streptococcus pneumoniae [15],32 µg/mL
same,MIC,Haemophilus influenzae [16],> 128 µg/mL
same,ED50,Streptococcus pyogenes [17],> 6.3 mg/kg
same,Concentration,Mus musculus [18],13.1 µg/mL
same,Concentration,Rattus norvegicus [19],1.6 µg/mL
CC[C@H]1OC(=O)[C@H](C)[C@@H](O[C@H]2C[C@@](C)(OC)[C@@H](O)[C@H](C)O2)[C@H](C)[C@@H](O[C@@H]2O[C@H](C)C[C@H](N(C)C)[C@H]2O)[C@](C)(O)C[C@@H](C)C(=O)[C@H](C)[C@@H](O)[C@]1(C)O [ERYTHROMYCIN],MIC,Haemophilus influenzae [20],4 µg/mL
same,Concentration,Mus musculus [1],5.6 µg ml-1 ml-1
same,Concentration,Rattus norvegicus [3],0.1 µg ml-1 ml-1
same,MIC,Eikenella corrodens,1 µg/mL
same,Concentration,Rattus norvegicus [4],0.1 µg ml-1 ml-1
same,MIC,[21],< 0.5 µg/mL
same,MIC,Staphylococcus aureus [22],0.25 µg/mL
same,MIC,Haemophilus influenzae [23],4 µg/mL
same,MIC,[24],1 µg/mL
same,MIC,[25],2 µg/mL
same,MIC,[26],4 µg/mL
same,Concentration,Rattus norvegicus [8],0.2 µg ml-1 ml-1
same,MIC,[27],1 µg/mL
same,MIC,Streptococcus [28],0.1 µg/mL
same,MIC,Clostridioides difficile,< 0.5 µg/mL
same,MIC,Streptococcus pneumoniae [29],6 µg/mL
same,Concentration,Rattus norvegicus [10],0.4 µg ml-1 ml-1
same,MIC,Phocaeicola vulgatus,< 0.5 µg/mL
same,MIC,Staphylococcus aureus [30],0.25 µg/mL
same,Concentration,Mus musculus [12],2.7 µg ml-1 ml-1
same,Concentration,Mus musculus [31],0.7 µg ml-1 ml-1
same,MIC,Haemophilus influenzae [32],2 µg/mL
same,MIC,Streptococcus [33],0.06 µg/mL
same,MIC,Clostridium perfringens,< 0.5 µg/mL
same,MIC,Streptococcus [34],0.06 µg/mL
same,MIC,Streptococcus [35],1 µg/mL
same,MIC,Fusobacterium,2 µg/mL
same,MIC,Streptococcus [36],0.12 µg/mL
same,MIC,[37],1 µg/mL
same,MIC,Bacteroides fragilis [38],4 µg/mL
same,MIC,Clostridium septicum,< 0.5 µg/mL
same,MIC,Streptococcus sanguinis,0.03 µg/mL
same,MIC,[39],8 µg/mL
same,MIC,Streptococcus [40],0.06 µg/mL
same,MIC,[41],0.06 µg/mL
same,MIC,Cutibacterium acnes,< 0.5 µg/mL
same,MIC,Streptococcus [42],0.12 µg/mL
same,MIC,Streptococcus [43],2 µg/mL
same,Concentration,Mus musculus [18],2.5 µg ml-1 ml-1
same,MIC,[44],2 µg/mL
same,Concentration,Rattus norvegicus [19],0.1 µg ml-1 ml-1
same,MIC,Bacteroides fragilis [45],2 µg/mL
same,MIC,Collinsella aerofaciens,< 0.5 µg/mL
same,MIC,Bacteroides fragilis [46],1 µg/mL
same,MIC,Staphylococcus aureus [47],0.25 µg/mL
